Source: ChEMBL document CHEMBL1153229, “The first synthetic agonists of FFA2: Discovery and SAR of phenylacetamides as allosteric modulators” (Bioorg Med Chem Lett, 2010)

Tests used:
[1] = test system: Rattus norvegicus; assay: Clearance in Sprague-Dawley rat at 0.5 mg/kg, iv; assay type: ADME, organism-based; set-up: dose 0.5 mg/kg, route intravenous; settings: in vivo
Method in brief: (§1)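 Male Sprague-Dawley rats dosed 0.5 mg/kg iv.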

[2] = test system: Rattus norvegicus; assay: AUC in Sprague-Dawley rat at 0.5 mg/kg, iv; assay type: ADME, organism-based, Plasma; set-up: dose 0.5 mg/kg, route intravenous; settings: in vivo; method in brief: as §1
[3] = Mean residence time in Sprague-Dawley rat at 0.5 mg/kg, iv; assay type: ADME, organism-based; set-up: dose 0.5 mg/kg, route intravenous; settings: in vivo; method in brief: as §1
[4] = Volume of distribution at steady state in Sprague-Dawley rat at 0.5 mg/kg, iv; assay type: ADME, organism-based; set-up: dose 0.5 mg/kg, route intravenous; settings: in vivo, read-out: Vdss; method in brief: as §1
[5] = target: T1, Free fatty acid receptor 2 (Homo sapiens, UniProt O15552); assay: Agonist activity at human FFA2 receptor expressed in CHO cells assessed as inhibition of forskolin-induced cAMP production; assay type: functional, cell-based
T1 sequence (O15552 whole entry): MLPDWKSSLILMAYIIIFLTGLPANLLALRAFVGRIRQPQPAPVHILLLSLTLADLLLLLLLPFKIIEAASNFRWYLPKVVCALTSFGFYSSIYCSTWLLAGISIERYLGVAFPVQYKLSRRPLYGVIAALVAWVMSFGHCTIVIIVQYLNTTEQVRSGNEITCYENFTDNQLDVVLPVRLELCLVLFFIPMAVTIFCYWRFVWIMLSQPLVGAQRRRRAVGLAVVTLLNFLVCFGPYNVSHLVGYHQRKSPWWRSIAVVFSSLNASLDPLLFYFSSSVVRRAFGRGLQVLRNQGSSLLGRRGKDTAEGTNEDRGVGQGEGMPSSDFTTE
Method in brief: (§2)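 Suspended cells, 10,000 per well, in Hank's balanced salt solution with 25 mM HEPES and 0.01% (w/v) BSA. Stimulated with forskolin (5 μM final) plus serially diluted test ligands, room temperature for 30 min. Antibody and lysis reagents then added, followed by overnight dark incubation with detection solution. Luminescence read (RLU). Efficacy expressed relative to acetate. Means of four experiments.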

[6] = target: T2, Free fatty acid receptor 2 (Homo sapiens) (UniProt O15552); assay: Agonist activity at human FFA2 receptor expressed in CHO cells assessed as inhibition of forskolin-induced cAMP production relative to acetate; assay type: functional, cell-based; method in brief: as §2
T2 sequence (whole entry): T1 sequence (O15552 whole entry)

[7] = Mean residence time in mouse at 5 mg/kg, po; assay type: ADME, organism-based; set-up: dose 5 mg/kg, route oral; settings: in vivo
[8] = Tmax in mouse at 5 mg/kg, po; assay type: ADME, organism-based; set-up: dose 5 mg/kg, route oral; settings: in vivo
[9] = Cmax in mouse at 5 mg/kg, po; assay type: ADME, organism-based; set-up: dose 5 mg/kg, route oral; settings: in vivo
[10] = AUC in mouse at 5 mg/kg, po; assay type: ADME, organism-based; set-up: dose 5 mg/kg, route oral; settings: plasma
[11] = target: T3, Free fatty acid receptor 2 (Mus musculus) (UniProt Q8VCK6); assay: Agonist activity at mouse FFA2 receptor expressed in CHO cells assessed as inhibition of forskolin-induced cAMP production; assay type: functional, cell-based; method in brief: as §2
T3 sequence (whole entry): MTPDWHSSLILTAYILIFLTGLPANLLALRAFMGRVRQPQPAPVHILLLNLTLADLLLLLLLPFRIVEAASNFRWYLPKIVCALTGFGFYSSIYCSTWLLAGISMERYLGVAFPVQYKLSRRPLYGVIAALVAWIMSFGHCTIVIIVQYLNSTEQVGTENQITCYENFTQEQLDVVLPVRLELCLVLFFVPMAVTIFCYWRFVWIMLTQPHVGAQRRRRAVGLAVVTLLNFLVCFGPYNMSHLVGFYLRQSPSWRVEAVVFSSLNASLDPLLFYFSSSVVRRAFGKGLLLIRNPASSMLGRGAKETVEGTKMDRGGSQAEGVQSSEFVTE

[12] = test system: 3T3-L1; assay: Inhibition of lipolysis in mouse 3T3L1 cells; assay type: functional, cell-based
Method in brief: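 Lipolysis measured in 3T3L1 adipocytes across a concentration range of test compound. Sensitivity to pertussis toxin treatment also examined. Means of three experiments.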

[13] = Metabolic stability in rat liver microsomes assessed as compound remaining after 30 mins; assay type: ADME, Microsome; settings: read-out: Stability
Method in brief: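 Incubated with rat liver microsomes; percent parent remaining at 30 min.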

SMILES	CL [1] [mL/min/kg]	AUC [2] [µg·h/mL]	MRT [3] [h]	Vd [4] [L/kg]	IC50 [5] [nM]	Efficacy [6] [%]	MRT [7] [h]	Tmax [8] [h]	Cmax [9] [ng/mL]	AUC [10] [µg·h/mL]	Activity [11] [µM]	inhibition [12]	remaining at 0.5 h [13] [%]
CC(C)[C@H](C(=O)Nc1ncc(Cl)s1)c1ccc(Cl)cc1	33	0.249	4.2	8.3	700	100							
CC(C)(C)[C@H](C(=O)Nc1ncc(Cl)s1)c1ccc(Cl)cc1	8	1.03	9	4.4	1000	97	7.6	2	569	4550			
CC(C)(C)[C@H](C(=O)Nc1ncc(-c2ccccc2)s1)c1ccc(Cl)cc1	5.33	1.67	9.1	2.7	700	111	9.2	2	1870	18600			
Cc1cnc(NC(=O)[C@H](c2ccc(Cl)cc2)C(C)C)s1					800	99					1.4	Dose-dependent effect	
CC(C)[C@H](C(=O)Nc1nccs1)c1ccc(Cl)cc1	107	0.079	1.1	7	700	100	1.8	1	5	10	1	Dose-dependent effect	2
